Test results taken from ChEMBL document CHEMBL1137767, “2-(3-Aryl-2-propenoyl)-3-methylquinoxaline-1,4-dioxides: a novel cluster of tumor-specific cytotoxins which reverse multidrug resistance” (Bioorg Med Chem, 2009).
Calls of active or inactive are those of the source. The rule behind the calls is not given here.

How the values were obtained:
[1] = Growth inhibition of human Molt4/C8 cells after 3 days; assay type: functional, cell-based; conditions: MOLT-4, 72 h
Method in brief: (§1)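 Human CEM and Molt 4/C8 T-lymphocytes were grown for three days with or without serial dilutions of the compound. IC50 is the concentration that inhibits cell growth by 50%.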

CCRF-CEM [2] = assay: Growth inhibition of human CEM cells after 3 days; assay type: functional, cell-based; conditions: 72 h; method in brief: as §1
[3] = target: T1, ATP-dependent translocase ABCB1 (Homo sapiens, UniProt P08183); assay: Reversal of P-glycoprotein-mediated multidrug resistance in human MDR1 gene transfected mouse L5178Y cells assessed as fluorescence activity ratio at 20 uM by rhodamine 123 accumulation assay; assay type: cell-based
T1 sequence (P08183 whole entry): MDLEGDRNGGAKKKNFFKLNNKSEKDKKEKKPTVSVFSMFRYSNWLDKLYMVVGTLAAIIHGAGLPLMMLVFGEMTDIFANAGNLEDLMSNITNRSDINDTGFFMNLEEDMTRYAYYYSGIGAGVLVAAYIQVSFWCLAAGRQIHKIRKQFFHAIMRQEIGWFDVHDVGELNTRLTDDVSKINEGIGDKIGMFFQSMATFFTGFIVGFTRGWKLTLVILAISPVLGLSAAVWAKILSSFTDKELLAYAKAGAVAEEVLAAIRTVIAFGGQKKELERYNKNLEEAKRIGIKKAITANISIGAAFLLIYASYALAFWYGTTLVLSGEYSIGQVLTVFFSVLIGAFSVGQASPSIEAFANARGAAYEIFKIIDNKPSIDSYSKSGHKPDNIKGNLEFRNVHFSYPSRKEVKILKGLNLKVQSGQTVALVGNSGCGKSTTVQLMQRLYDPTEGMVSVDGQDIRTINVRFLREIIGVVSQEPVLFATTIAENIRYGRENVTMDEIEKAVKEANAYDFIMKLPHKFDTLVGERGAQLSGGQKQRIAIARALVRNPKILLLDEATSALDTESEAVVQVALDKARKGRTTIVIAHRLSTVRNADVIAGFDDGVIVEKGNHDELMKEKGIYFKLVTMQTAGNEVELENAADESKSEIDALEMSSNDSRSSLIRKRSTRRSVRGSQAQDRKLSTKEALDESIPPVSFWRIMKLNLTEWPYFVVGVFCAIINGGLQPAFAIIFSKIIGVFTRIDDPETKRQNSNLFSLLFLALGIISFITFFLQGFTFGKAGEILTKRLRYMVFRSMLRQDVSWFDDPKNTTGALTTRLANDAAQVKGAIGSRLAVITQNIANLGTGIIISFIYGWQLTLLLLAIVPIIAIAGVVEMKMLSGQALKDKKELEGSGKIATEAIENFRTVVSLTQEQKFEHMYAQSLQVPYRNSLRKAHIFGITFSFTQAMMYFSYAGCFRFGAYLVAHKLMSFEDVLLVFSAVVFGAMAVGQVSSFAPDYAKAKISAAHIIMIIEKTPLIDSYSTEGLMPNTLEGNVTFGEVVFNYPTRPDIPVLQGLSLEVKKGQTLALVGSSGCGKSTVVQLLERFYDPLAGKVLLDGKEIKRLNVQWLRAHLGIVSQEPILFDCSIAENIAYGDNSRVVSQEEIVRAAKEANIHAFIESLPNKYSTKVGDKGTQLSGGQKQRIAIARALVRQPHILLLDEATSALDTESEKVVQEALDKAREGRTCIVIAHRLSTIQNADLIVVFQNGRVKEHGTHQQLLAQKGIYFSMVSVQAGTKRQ
Method in brief: (§2)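 Murine L-5178Y lymphoma cells transfected with human MDR1 gene (P-gp-overexpressing), alongside parental cells, treated or untreated with compound; rhodamine 123 accumulation measured by fluorescence; FAR = ratio of fluorescence intensity in treated versus untreated cells, values above 1 taken as MDR reversal.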

[4] = target: T1, ATP-dependent translocase ABCB1; assay: Reversal of P-glycoprotein-mediated multidrug resistance in human MDR1 gene transfected mouse L5178Y cells assessed as fluorescence activity ratio at 200 uM by rhodamine 123 accumulation assay; assay type: cell-based; method in brief: as §2
[5] = Cytotoxicity against human HGF cells after 48 hrs; assay type: cell-based
[6] = Cytotoxicity against human HPC cells after 48 hrs; assay type: cell-based
[7] = Cytotoxicity against human HPLF cells after 48 hrs; assay type: cell-based
HL-60 [8] = assay: Cytotoxicity against human HL60 cells after 48 hrs; assay type: functional; conditions: HL-60, 48 h
HSC-2 = assay: Cytotoxicity against human HSC2 cells after 48 hrs; assay type: functional; conditions: HSC-2, 48 h
HSC-3 = assay: Cytotoxicity against human HSC3 cells after 48 hrs; assay type: functional; conditions: HSC-3, 48 h
HSC-4 = assay: Cytotoxicity against human HSC4 cells after 48 hrs; assay type: functional; conditions: HSC-4, 48 h
CCRF-CEM [9] = assay: Growth inhibition of human CCRF-CEM cells at 10 uM; assay type: functional, cell-based
Method in brief: (§3)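 Human tumor cell line panel (59 lines across leukemia, melanoma, non-small cell lung, colon, CNS, ovarian, renal, prostate, breast) treated at a single 10 uM concentration; growth inhibition recorded per line.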

HL-60 [10] = assay: Growth inhibition of human HL60 cells at 10 uM; assay type: functional, cell-based; method in brief: as §3
K562 = assay: Growth inhibition of human K562 cells at 10 uM; assay type: functional, cell-based; method in brief: as §3
RPMI8266 = assay: Growth inhibition of human […] cells at 10 uM; assay type: functional, cell-based; method in brief: as §3
A549 = assay: Growth inhibition of human A549 cells at 10 uM; assay type: functional, cell-based; method in brief: as §3
EKVX = assay: Growth inhibition of human EKVX cells at 10 uM; assay type: functional, cell-based; method in brief: as §3
HOP-92 = assay: Growth inhibition of human HOP92 cells at 10 uM; assay type: functional, cell-based; method in brief: as §3
NCI-H23 = assay: Growth inhibition of human NCI-H23 cells at 10 uM; assay type: functional, cell-based; method in brief: as §3
NCI-H460 = assay: Growth inhibition of human NCI-H460 cells at 10 uM; assay type: functional, cell-based; method in brief: as §3
NCI-H522 = assay: Growth inhibition of human NCI-H522 cells at 10 uM; assay type: functional, cell-based; method in brief: as §3
HCC 2998 = assay: Growth inhibition of human HCC2998 cells at 10 uM; assay type: functional, cell-based; method in brief: as §3
HCT-116 = assay: Growth inhibition of human HCT116 cells at 10 uM; assay type: functional, cell-based; method in brief: as §3
HCT-15 = assay: Growth inhibition of human HCT15 cells at 10 uM; assay type: functional, cell-based; method in brief: as §3
SW-620 = assay: Growth inhibition of human SW620 cells at 10 uM; assay type: functional, cell-based; method in brief: as §3
SF-295 = assay: Growth inhibition of human SF295 cells at 10 uM; assay type: functional, cell-based; method in brief: as §3
SNB-75 = assay: Growth inhibition of human SNB75 cells at 10 uM; assay type: functional, cell-based; method in brief: as §3
U-251 = assay: Growth inhibition of human U251 cells at 10 uM; assay type: functional, cell-based; method in brief: as §3
LOX IMVI = assay: Growth inhibition of human LOXIMVI cells at 10 uM; assay type: functional, cell-based; method in brief: as §3
M14 = assay: Growth inhibition of human M14 cells at 10 uM; assay type: functional, cell-based; method in brief: as §3
UACC-62 = assay: Growth inhibition of human UACC62 cells at 10 uM; assay type: functional, cell-based; method in brief: as §3
IGROV-1 = assay: Growth inhibition of human IGROV1 cells at 10 uM; assay type: functional, cell-based; method in brief: as §3
OVCAR-3 = assay: Growth inhibition of human OVCAR-3 cells at 10 uM; assay type: functional, cell-based; method in brief: as §3
OVCAR-4 = assay: Growth inhibition of human OVCAR4 cells at 10 uM; assay type: functional, cell-based; method in brief: as §3
OVCAR-8 = assay: Growth inhibition of human OVCAR8 cells at 10 uM; assay type: functional, cell-based; method in brief: as §3
A498 = assay: Growth inhibition of human A498 cells at 10 uM; assay type: functional, cell-based; method in brief: as §3
CAKI-1 = assay: Growth inhibition of human Caki1 cells at 10 uM; assay type: functional, cell-based; method in brief: as §3
RXF 393 = assay: Growth inhibition of human RXF393 cells at 10 uM; assay type: functional, cell-based; method in brief: as §3
UO-31 = assay: Growth inhibition of human UO31 cells at 10 uM; assay type: functional, cell-based; method in brief: as §3
PC-3 = assay: Growth inhibition of human PC3 cells at 10 uM; assay type: functional, cell-based; method in brief: as §3
DU-145 = assay: Growth inhibition of human DU145 cells at 10 uM; assay type: functional, cell-based; method in brief: as §3
MCF7 = assay: Growth inhibition of human MCF7 cells at 10 uM; assay type: functional, cell-based; method in brief: as §3
NCI/ADR-RES = assay: Growth inhibition of human NCI/ADR-RES cells at 10 uM; assay type: functional, cell-based; method in brief: as §3
MDA-MB-468 = assay: Growth inhibition of human MDA-MB-468 cells at 10 uM; assay type: functional, cell-based; method in brief: as §3
Hs-578T = assay: Growth inhibition of human Hs 578T cells at 10 uM; assay type: functional, cell-based; method in brief: as §3
MDA-MB-435 = assay: Growth inhibition of human MDA-MB-435 cells at 10 uM; assay type: functional, cell-based; method in brief: as §3
T47D = assay: Growth inhibition of human T47D cells at 10 uM; assay type: functional, cell-based; method in brief: as §3

Cc1c(C(=O)/C=C/c2ccc(Br)cc2)[n+]([O-])c2ccccc2[n+]1[O-]
IC50 [1]: 17.1 µM | IC50 (CCRF-CEM [2]): 11.6 µM | Ratio [3]: 2.03 | Ratio [4]: 2.81 | CC50 at 48 h [5]: 53 µM | CC50 at 48 h [6]: 43 µM | CC50 at 48 h [7]: 26 µM | CC50 (HL-60 [8]): 23 µM | CC50 (HSC-2): 19 µM | CC50 (HSC-3): 56 µM | CC50 (HSC-4): 36 µM

Cc1ccc(/C=C/C(=O)c2c(C)[n+]([O-])c3ccccc3[n+]2[O-])cc1
IC50 [1]: 8.4 µM | IC50 (CCRF-CEM [2]): 22.4 µM | Ratio [3]: 9.79 | Ratio [4]: 27.2 | CC50 at 48 h [5]: 32 µM | CC50 at 48 h [6]: 40 µM | CC50 at 48 h [7]: 23 µM | CC50 (HL-60 [8]): 4.1 µM | CC50 (HSC-2): 8.4 µM | CC50 (HSC-3): 14 µM | CC50 (HSC-4): 11 µM

CC(=O)c1c(C)[n+]([O-])c2ccccc2[n+]1[O-] [MEQUINDOX]
IC50 [1]: 44.6 µM | IC50 (CCRF-CEM [2]): 87.4 µM | Ratio [3]: 1.06 | Ratio [4]: 1.04 | CC50 at 48 h [5]: > 400 µM | CC50 at 48 h [6]: 352 µM | CC50 at 48 h [7]: > 400 µM | CC50 (HL-60 [8]): 26 µM | CC50 (HSC-2): 196 µM | CC50 (HSC-3): 146 µM | CC50 (HSC-4): 134 µM

COc1ccc(/C=C/C(=O)c2c(C)[n+]([O-])c3ccccc3[n+]2[O-])cc1OC
IC50 [1]: 18.5 µM | IC50 (CCRF-CEM [2]): 19.2 µM | Ratio [3]: 5.01 | Ratio [4]: 23 | CC50 at 48 h [5]: 117 µM | CC50 at 48 h [6]: 142 µM | CC50 at 48 h [7]: 156 µM | CC50 (HL-60 [8]): 14 µM | CC50 (HSC-2): 25 µM | CC50 (HSC-3): 31 µM | CC50 (HSC-4): 38 µM | growth inhibition (GI) (CCRF-CEM [9]): Active | growth inhibition (GI) (HL-60 [10]): Active | growth inhibition (GI) (K562): Active | growth inhibition (GI) (RPMI8266): Active | growth inhibition (GI) (A549): Active | growth inhibition (GI) (EKVX): Active | growth inhibition (GI) (HOP-92): Active | growth inhibition (GI) (NCI-H23): Active | growth inhibition (GI) (NCI-H460): Active | growth inhibition (GI) (NCI-H522): Active | growth inhibition (GI) (HCC 2998): Active | growth inhibition (GI) (HCT-116): Active | growth inhibition (GI) (HCT-15): Active | growth inhibition (GI) (SW-620): Active | growth inhibition (GI) (SF-295): Active | growth inhibition (GI) (SNB-75): Active | growth inhibition (GI) (U-251): Active | growth inhibition (GI) (LOX IMVI): Active | growth inhibition (GI) (M14): Active | growth inhibition (GI) (UACC-62): Active | growth inhibition (GI) (IGROV-1): Active | growth inhibition (GI) (OVCAR-3): Active | growth inhibition (GI) (OVCAR-4): Active | growth inhibition (GI) (OVCAR-8): Active | growth inhibition (GI) (A498): Active | growth inhibition (GI) (CAKI-1): Active | growth inhibition (GI) (RXF 393): Active | growth inhibition (GI) (UO-31): Active | growth inhibition (GI) (PC-3): Active | growth inhibition (GI) (DU-145): Active | growth inhibition (GI) (MCF7): Active | growth inhibition (GI) (NCI/ADR-RES): Active | growth inhibition (GI) (MDA-MB-468): Active | growth inhibition (GI) (Hs-578T): Active | growth inhibition (GI) (MDA-MB-435): Active | growth inhibition (GI) (T47D): Active

Cc1c(C(=O)/C=C/c2ccccc2)[n+]([O-])c2ccccc2[n+]1[O-]
IC50 [1]: 6.76 µM | IC50 (CCRF-CEM [2]): 5.92 µM | Ratio [3]: 10.9 | Ratio [4]: 36.8 | CC50 at 48 h [5]: 32 µM | CC50 at 48 h [6]: 36 µM | CC50 at 48 h [7]: 35 µM | CC50 (HL-60 [8]): 4.1 µM | CC50 (HSC-2): 8.4 µM | CC50 (HSC-3): 9.7 µM | CC50 (HSC-4): 9.6 µM

Cc1c(C(=O)/C=C/c2ccc(Cl)cc2)[n+]([O-])c2ccccc2[n+]1[O-]
IC50 [1]: 7.75 µM | IC50 (CCRF-CEM [2]): 16 µM | Ratio [3]: 2.63 | Ratio [4]: 5.97 | CC50 at 48 h [5]: 27 µM | CC50 at 48 h [6]: 21 µM | CC50 at 48 h [7]: 12 µM | CC50 (HL-60 [8]): 11 µM | CC50 (HSC-2): 13 µM | CC50 (HSC-3): 38 µM | CC50 (HSC-4): 19 µM
